Assay results taken from ChEMBL document CHEMBL1926565, “Synthesis, antiproliferative activities and telomerase inhibition evaluation of novel asymmetrical 1,2-disubstituted amidoanthraquinone derivatives” (Eur J Med Chem, 2012).
Calls of active or inactive are those of the source. The rule behind the calls is not given here.

Tests used:
786-0 = assay: Cytotoxicity against human 786-0 cells assessed as cellular growth at 10 uM; type: functional
Summary of the method: (§1)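 Single-dose screen run by the NCI across its 60-human-tumour-cell-line panel; growth recorded for each cell line.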

COLO 205 = assay: Cytotoxicity against human COLO205 cells assessed as cellular growth at 10 uM; type: functional; summary of the method: as §1
SN12C = assay: Cytotoxicity against human SN12C cells assessed as cellular growth at 10 uM; type: functional
[1] = target: Telomerase reverse transcriptase (Homo sapiens) (UniProt O14746); assay: Inhibition of telomerase activity in human H1299 cell free extract at 10 uM by modified TRAP assay
Telomerase reverse transcriptase (Homo sapiens), sequence (O14746 whole entry): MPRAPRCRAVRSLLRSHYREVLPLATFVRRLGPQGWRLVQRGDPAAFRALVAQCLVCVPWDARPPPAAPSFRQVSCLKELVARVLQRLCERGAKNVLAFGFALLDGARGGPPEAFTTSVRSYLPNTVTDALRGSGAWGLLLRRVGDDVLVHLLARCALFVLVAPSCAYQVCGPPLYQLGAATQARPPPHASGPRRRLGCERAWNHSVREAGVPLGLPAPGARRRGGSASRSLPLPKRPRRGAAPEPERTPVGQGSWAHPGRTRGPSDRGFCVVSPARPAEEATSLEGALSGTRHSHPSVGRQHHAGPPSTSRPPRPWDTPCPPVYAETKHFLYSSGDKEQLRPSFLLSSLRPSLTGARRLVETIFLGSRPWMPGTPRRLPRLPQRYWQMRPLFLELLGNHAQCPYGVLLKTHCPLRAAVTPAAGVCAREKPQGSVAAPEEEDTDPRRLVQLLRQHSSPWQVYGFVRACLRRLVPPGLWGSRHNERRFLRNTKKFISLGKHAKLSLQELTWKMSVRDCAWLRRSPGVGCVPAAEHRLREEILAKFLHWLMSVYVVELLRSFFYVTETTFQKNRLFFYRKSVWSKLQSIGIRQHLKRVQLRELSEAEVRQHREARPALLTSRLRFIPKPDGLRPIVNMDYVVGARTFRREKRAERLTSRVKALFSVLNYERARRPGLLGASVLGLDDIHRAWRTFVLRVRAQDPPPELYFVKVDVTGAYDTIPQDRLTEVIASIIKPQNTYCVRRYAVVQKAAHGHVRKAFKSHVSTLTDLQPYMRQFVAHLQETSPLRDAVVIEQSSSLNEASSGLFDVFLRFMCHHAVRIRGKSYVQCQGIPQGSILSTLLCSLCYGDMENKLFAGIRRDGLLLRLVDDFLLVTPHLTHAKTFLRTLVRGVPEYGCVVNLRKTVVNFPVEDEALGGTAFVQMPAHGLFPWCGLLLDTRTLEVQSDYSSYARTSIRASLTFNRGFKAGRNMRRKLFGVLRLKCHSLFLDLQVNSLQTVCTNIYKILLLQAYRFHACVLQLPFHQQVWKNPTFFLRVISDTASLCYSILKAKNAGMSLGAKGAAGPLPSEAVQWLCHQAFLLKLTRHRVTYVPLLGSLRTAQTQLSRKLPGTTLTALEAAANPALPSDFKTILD
Summary of the method: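 TRAP assay using total cell lysate from H1299 lung cancer cells as the telomerase source, with protein measured against BSA standards. Compounds tested at 10 µM. Controls were lysate without inhibitor (positive) and RNase A-treated extract without inhibitor (negative).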

HCT-116 = assay: Cytotoxicity against human HCT116 cells assessed as cellular growth at 10 uM; type: functional; summary of the method: as §1
BT-549 = assay: Cytotoxicity against human BT549 cells assessed as cellular growth at 10 uM; type: functional; summary of the method: as §1
IGROV-1 = assay: Cytotoxicity against human IGROV1 cells assessed as cellular growth at 10 uM; type: functional; summary of the method: as §1
M14 = assay: Cytotoxicity against human M14 cells assessed as cellular growth at 10 uM; type: functional; summary of the method: as §1
SR = assay: Cytotoxicity against human SR cells assessed as cellular growth at 10 uM; type: functional
[2] = target: Telomerase reverse transcriptase (Homo sapiens) (UniProt O14746); assay: Residual activity of human TERT in H1299 cells at 1 uM after 24 hrs by SEAP reporter gene assay
MDA-MB-468 = assay: Cytotoxicity against human MDA-MB-468 cells assessed as cellular growth at 10 uM; type: functional; summary of the method: as §1
NCI-H460 = assay: Cytotoxicity against human NCI-H460 cells assessed as cellular growth at 10 uM; type: functional; summary of the method: as §1
HOP-62 = assay: Cytotoxicity against human HOP62 cells assessed as cellular growth at 10 uM; type: functional; summary of the method: as §1
HT-29 = assay: Cytotoxicity against human HT-29 cells assessed as cellular growth at 10 uM; type: functional; summary of the method: as §1
DU-145 = assay: Cytotoxicity against human DU145 cells assessed as cellular growth at 10 uM; type: functional; summary of the method: as §1
[3] = target: Telomerase reverse transcriptase (Homo sapiens) (UniProt O14746); assay: Residual activity of human TERT in H1299 cells at 10 uM after 24 hrs by SEAP reporter gene assay
[4] = Growth of human H1299 cells at 10 uM after 48 hrs by MTT assay; settings: NCI-H1299, 48 h
[5] = Growth of human H1299 cells at 1 uM after 48 hrs by MTT assay; settings: NCI-H1299, 48 h
MDA-MB-231 = assay: Cytotoxicity against human MDA-MB-231 cells assessed as cellular growth at 10 uM; type: functional; summary of the method: as §1
U-251 = assay: Cytotoxicity against human U251 cells assessed as cellular growth at 10 uM; type: functional
[6] = Growth of human H1299 cells at 100 uM 48 hrs by MTT assay; settings: NCI-H1299, 48 h
TK-10 = assay: Cytotoxicity against human TK10 cells assessed as cellular growth at 10 uM; type: functional
OVCAR-3 = assay: Cytotoxicity against human OVCAR3 cells assessed as cellular growth at 10 uM; type: functional; summary of the method: as §1
NCI/ADR-RES = assay: Cytotoxicity against human NCI/ADR-RES cells assessed as cellular growth at 10 uM; type: functional; summary of the method: as §1
HCT-15 = assay: Cytotoxicity against human HCT15 cells assessed as cellular growth at 10 uM; type: functional; summary of the method: as §1
NCI-H226 = assay: Cytotoxicity against human NCI-H226 cells assessed as cellular growth at 10 uM; type: functional; summary of the method: as §1
SF-268 = assay: Cytotoxicity against human SF268 cells assessed as cellular growth at 10 uM; type: functional; summary of the method: as §1
UO-31 = assay: Cytotoxicity against human UO31 cells assessed as cellular growth at 10 uM; type: functional
SNB-19 = assay: Cytotoxicity against human SNB19 cells assessed as cellular growth at 10 uM; type: functional
T47D = assay: Cytotoxicity against human T47D cells assessed as cellular growth at 10 uM; type: functional
HOP-92 = assay: Cytotoxicity against human HOP92 cells assessed as cellular growth at 10 uM; type: functional; summary of the method: as §1
SK-MEL-2 = assay: Cytotoxicity against human SK-MEL-2 cells assessed as cellular growth at 10 uM; type: functional; summary of the method: as §1
NCI-H522 = assay: Cytotoxicity against human NCI-H522 cells assessed as cellular growth at 10 uM; type: functional; summary of the method: as §1
KM12 = assay: Cytotoxicity against human KM12 cells assessed as cellular growth at 10 uM; type: functional; summary of the method: as §1
SK-OV-3 = assay: Cytotoxicity against human SKOV3 cells assessed as cellular growth at 10 uM; type: functional
[7] = target: Telomerase reverse transcriptase (Homo sapiens) (UniProt O14746); assay: Residual activity of human TERT in H1299 cells at 100 uM after 24 hrs by SEAP reporter gene assay
PC-3 = assay: Cytotoxicity against human PC3 cells assessed as cellular growth at 10 uM; type: functional; summary of the method: as §1
MDA-MB-435 = assay: Cytotoxicity against human MDA-MB-435 cells assessed as cellular growth at 10 uM; type: functional; summary of the method: as §1
LOX IMVI = assay: Cytotoxicity against human LOXIMVI cells assessed as cellular growth at 10 uM; type: functional; summary of the method: as §1
SW-620 = assay: Cytotoxicity against human SW620 cells assessed as cellular growth at 10 uM; type: functional
NCI-H23 = assay: Cytotoxicity against human NCI-H23 cells assessed as cellular growth at 10 uM; type: functional; summary of the method: as §1
UACC-62 = assay: Cytotoxicity against human UACC62 cells assessed as cellular growth at 10 uM; type: functional
NCI-H322M = assay: Cytotoxicity against human NCI-H322M cells assessed as cellular growth at 10 uM; type: functional; summary of the method: as §1
A498 = assay: Cytotoxicity against human A498 cells assessed as cellular growth at 10 uM; type: functional; summary of the method: as §1
SK-MEL-28 = assay: Cytotoxicity against human SK-MEL-28 cells assessed as cellular growth at 10 uM; type: functional; summary of the method: as §1
OVCAR-4 = assay: Cytotoxicity against human OVCAR4 cells assessed as cellular growth at 10 uM; type: functional; summary of the method: as §1
UACC-257 = assay: Cytotoxicity against human UACC257 cells assessed as cellular growth at 10 uM; type: functional
K562 = assay: Cytotoxicity against human K562 cells assessed as cellular growth at 10 uM; type: functional; summary of the method: as §1
[8] = Cytotoxicity against human Hs 578T cells assessed as cellular growth at 10 uM; type: functional; summary of the method: as §1
RXF 393 = assay: Cytotoxicity against human RXF393 cells assessed as cellular growth at 10 uM; type: functional; summary of the method: as §1
HCC 2998 = assay: Cytotoxicity against human HCC2998 cells assessed as cellular growth at 10 uM; type: functional; summary of the method: as §1
CAKI-1 = assay: Cytotoxicity against human Caki1 cells assessed as cellular growth at 10 uM; type: functional; summary of the method: as §1

Question: Which Activity (786-0) does the source give for Cc1ccc(C(=O)Nc2c(NC(=O)CCl)ccc3c2C(=O)c2ccccc2C3=O)cc1 here?
Answer: 11.3%

Question: And the Activity (COLO 205)?
Answer: -53.43%

Question: What about the Activity (SN12C) of the same compound?
Answer: -81.02%

Question: What about the inhibition [1] of the same compound?
Answer: inactive

Question: What about the Activity (HCT-116) of the same compound?
Answer: -54.27%

Question: And the Activity (BT-549)?
Answer: 28.19%

Question: And the Activity (IGROV-1)?
Answer: 51.41%

Question: And the Activity (M14)?
Answer: -22.68%

Question: What about the Activity (SR) of the same compound?
Answer: -19.84%

Question: What about the residual activity [2] of the same compound?
Answer: 109%

Question: What about the Activity (MDA-MB-468) of the same compound?
Answer: -83.42%

Question: What about the Activity (NCI-H460) of the same compound?
Answer: 95.65%

Question: And the Activity (HOP-62)?
Answer: -28.62%

Question: And the Activity (HT-29)?
Answer: 3.37%

Question: And the Activity (DU-145)?
Answer: -97.56%

Question: And the residual activity [3]?
Answer: 0%

Question: What about the growth, % of control at 10 µM [4] of the same compound?
Answer: 2%

Question: And the growth, % of control at 1 µM [5]?
Answer: 103%

Question: And the Activity (MDA-MB-231)?
Answer: 24.67%

Question: What about the Activity (U-251) of the same compound?
Answer: -44.02%

Question: And the growth, % of control at 100 µM [6]?
Answer: 0%

Question: And the Activity (TK-10)?
Answer: 130.52%

Question: And the Activity (OVCAR-3)?
Answer: -92.86%

Question: What about the Activity (NCI/ADR-RES) of the same compound?
Answer: 72.17%

Question: And the Activity (HCT-15)?
Answer: -50.22%

Question: What about the Activity (NCI-H226) of the same compound?
Answer: -25.3%

Question: What about the Activity (SF-268) of the same compound?
Answer: 14.63%

Question: What about the Activity (UO-31) of the same compound?
Answer: 42.91%

Question: What about the Activity (SNB-19) of the same compound?
Answer: 88.4%

Question: What about the Activity (T47D) of the same compound?
Answer: -49.46%

Question: What about the Activity (HOP-92) of the same compound?
Answer: -68.77%

Question: And the Activity (SK-MEL-2)?
Answer: 52%

Question: What about the Activity (NCI-H522) of the same compound?
Answer: 57.88%

Question: And the Activity (KM12)?
Answer: -19.53%

Question: And the Activity (SK-OV-3)?
Answer: 106.24%

Question: What about the residual activity [7] of the same compound?
Answer: 0%

Question: What about the Activity (PC-3) of the same compound?
Answer: 6.81%

Question: And the Activity (MDA-MB-435)?
Answer: 4.82%

Question: What about the Activity (LOX IMVI) of the same compound?
Answer: -57.05%

Question: What about the Activity (SW-620) of the same compound?
Answer: -43.27%

Question: And the Activity (NCI-H23)?
Answer: -85.89%

Question: And the Activity (UACC-62)?
Answer: -67.8%

Question: What about the Activity (NCI-H322M) of the same compound?
Answer: 95.05%

Question: What about the Activity (A498) of the same compound?
Answer: 123.78%

Question: And the Activity (SK-MEL-28)?
Answer: -31.94%

Question: What about the Activity (OVCAR-4) of the same compound?
Answer: 34.52%

Question: What does the source list for Cc1ccc(C(=O)Nc2c(NC(=O)CN3CCCC3)ccc3c2C(=O)c2ccccc2C3=O)cc1?
Answer: Activity (786-0): 65.15%; Activity (COLO 205): 65.6%; Activity (SN12C): 74.82%; inhibition [1]: inactive; Activity (HCT-116): 58.46%; Activity (BT-549): 81.58%; Activity (IGROV-1): 106.07%; Activity (M14): 88.01%; residual activity [2]: 81%; Activity (MDA-MB-468): 69.27%; Activity (NCI-H460): 61.05%; Activity (HOP-62): 113.43%; Activity (HT-29): 31.34%; Activity (DU-145): 91.52%; Activity (UACC-257): 92.83%; residual activity [3]: 59%; growth, % of control at 10 µM [4]: 69%; growth, % of control at 1 µM [5]: 88%; Activity (MDA-MB-231): 73.34%; Activity (U-251): 82.17%; growth, % of control at 100 µM [6]: 5%; Activity (K562): 40.86%; Activity (TK-10): 86.85%; Activity [8]: 69.39%; Activity (OVCAR-3): 77.82%; Activity (NCI/ADR-RES): 50.86%; Activity (HCT-15): 73.22%; Activity (NCI-H226): 90.22%; Activity (SF-268): 86.17%; Activity (UO-31): 69.24%; Activity (SNB-19): 108.22%; Activity (T47D): 44.33%; Activity (HOP-92): 59.33%; Activity (SK-MEL-2): 102.17%; Activity (NCI-H522): 103.02%; Activity (KM12): 51.05%; Activity (SK-OV-3): 82.13%; residual activity [7]: 3%; Activity (PC-3): 75%; Activity (RXF 393): 63.8%; Activity (MDA-MB-435): 79.14%; Activity (HCC 2998): 84.6%; Activity (LOX IMVI): 80.62%; Activity (CAKI-1): 55.64%; Activity (SW-620): 82.29%; Activity (NCI-H23): 73.29%; Activity (UACC-62): 76.82%; Activity (NCI-H322M): 82.5%; Activity (A498): 68.12%; Activity (SK-MEL-28): 92.18%; Activity (OVCAR-4): 47.06%
